# Screening data as filed in PubChem BioAssay.
# An excerpt weighted towards active compounds, which were near 2.5% of everything screened.
# PRMT1 FP inh = inhibitors of human PRMT1; Q99873; actives 1.3% (n = 370,000); recombinant PRMT1, activity-based probe fluorescence polarization; inhibition, % at 2.79 µM;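 active = inhibition above about 21% made by adding two undisclosed values, limit read from the data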
# SIAE inh = blocks human sialic acid acetylesterase | SIAE FP-Rh probe binding, fluorescence polarization | inhibition, % at 9.66 µM | actives 0.69% (n = 370,000) | AID 1053197;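 active = inhibition above a cutoff: mean of compounds within the control limits plus 3 SD of those, cut at about 17% in these data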;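 also: 0% = plate median of compound wells and 100% = probe without SIAE protein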
# Target sequence (Q9HAT2 whole entry, looked up): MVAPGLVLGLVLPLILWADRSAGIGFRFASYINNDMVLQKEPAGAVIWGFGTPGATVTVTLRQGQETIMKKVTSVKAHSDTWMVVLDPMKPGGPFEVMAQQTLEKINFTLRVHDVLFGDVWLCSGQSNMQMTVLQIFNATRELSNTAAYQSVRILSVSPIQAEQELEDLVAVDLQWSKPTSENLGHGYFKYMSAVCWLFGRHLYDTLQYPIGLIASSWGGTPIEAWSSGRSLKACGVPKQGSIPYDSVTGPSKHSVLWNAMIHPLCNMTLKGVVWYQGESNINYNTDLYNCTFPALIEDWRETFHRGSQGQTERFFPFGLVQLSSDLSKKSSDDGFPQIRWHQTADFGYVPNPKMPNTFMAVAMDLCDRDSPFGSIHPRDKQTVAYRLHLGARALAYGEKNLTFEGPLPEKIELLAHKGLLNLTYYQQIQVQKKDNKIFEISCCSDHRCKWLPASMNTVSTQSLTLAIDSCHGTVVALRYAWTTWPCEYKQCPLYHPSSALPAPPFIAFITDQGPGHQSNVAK
# ABHD4 inh = inhibitors of mouse ABHD4; inhibition, % at 8.92 µM; Q8VD66; AID 720543; actives 0.54% (n = 370,000); purified mABHD4, FP-Rh probe fluorescence polarization;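 active = inhibition exceeding the mean over every tested compound plus 3 SD, cut at about 30% in these data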;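 also: 0% = plate median of compound wells and 100% = S159A mutant with DMSO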
#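 Assay system: mouse ABHD4 enzyme, wild type / Also added: fluorescent activity-based probe FP-Rh / Doses: single nominal dose of 8.92 µM, 0.89% DMSO final / Timing: 45 min compound pre-incubation plus 60 min probe step, 25 °C / Signal: FP readout, ex 525 nm / em 598 nm / Control set: S159A mutant/DMSO as 100%, compound-well median as 0%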
# TCR-CD3 inh = inhibitors of human TCR-CD3 interaction | TAMRA-labeled TCR probe fluorescence, biochemical | inhibition, % at 9.4 µM | actives 0.37% (n = 360,000); in the data active = inhibition above about 19%;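 also: recombinant mutant TCR 2C K166C tagged with TAMRA read by polarization; 0% = receptor in buffer alone and 100% = receptor with positive control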
# HTRA1 inh = blocks human HTRA1 serine peptidase. Q92743. recombinant HTRA1, FP-rhodamine activity-based probe, fluorescence polarization. inhibition, % at 5.96 µM. actives 0.5% (n = 340,000). AID 504803; in the data active = inhibition above about 36%;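 also: 0% = enzyme with DMSO and 100% = wells lacking enzyme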
# PRMT1 confirm = confirmation of human PRMT1 inhibitors; actives 42% (n = 3,300); AID 687036; recombinant His-PRMT1, activity-based probe fluorescence polarization; inhibition, % at 2.79 µM; shares compounds with PRMT1 FP inh;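 active = mean inhibition across replicates above the hit cutoff derived for the earlier primary screen, cut at about 22% in these data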
# Active calls of the source: *; / = no result given.
SMILES,PRMT1 FP inh,SIAE inh,ABHD4 inh,TCR-CD3 inh,HTRA1 inh,PRMT1 confirm
CN(CCc1ccccn1)C1CC(=O)N(c2ccc(Cl)cc2)C1=O (stereo unspecified),80*,-5,1,-2,3,16
COc1ccc(CCNC(=O)CSc2nc3[nH]c(=O)cc(O)c3s2)cc1,29*,7,10,1,-3,4
CC(C)(C)OC(=O)N[C@@H](Cc1ccccc1)c1nnc(S(=O)(=O)Cc2ccccc2)o1,54*,8,22,6,/,21
CC(=Nc1ccccc1O)c1sc2ccccc2c1O,34*,5,16,-3,27,25*
COc1ccc2c(c1)CCc1sc(NC(=O)c3ccco3)nc1-2,/,/,/,/,0,/
CC1Cc2ccccc2N1CC(=O)Nc1cc(S(=O)(=O)N2CCOCC2)ccc1Cl (stereo unspecified),-1,11,-8,0,-12,/
Cc1ccc(C)c(Cn2c(=O)n(CCCC(=O)NCc3ccco3)c(=O)c3ccccc32)c1,102*,3,-1,-3,5,-2
Cc1ccc(-c2n[nH]c(=S)n2/N=C/C=C\c2ccccc2[N+](=O)[O-])cc1,30*,3,4,4,-13,15
CCO[C@@H]1OC(C(=O)N2CCCCCCC2)=C[C@H](C2CCCCC2)[C@H]1CCCO,-1,5,3,-2,-1,/
Cc1ccccc1NC(=O)c1sc2nc(N3CCOCC3)c3c(c2c1N)CCCC3,42*,2,10,0,-16,41*
COc1cccc(CNC(=O)C(=O)N2CCC3(CC2)OCCN3S(=O)(=O)c2ccc(C)cc2)c1,1,0,-3,-2,-3,/
Cc1cc(C(=O)Nc2ncn[nH]2)ccc1[N+](=O)[O-],2,-4,-4,6,3,/
CCc1ccc(S(=O)(=O)NCc2ccc(C(=O)NCCN(Cc3ccccc3)C(C)C)cc2)cc1,-4,-2,-4,-9,/,/
Cc1ccc(-c2cc(-c3ccc(C)o3)nc(N)c2C#N)cc1,58*,-3,0,2,8,79*
CN(C(=O)c1ccc(NC(=O)Cc2ccc(NC(=O)C3CCCN(C(=O)C4CC4)C3)cc2)cc1)C1CC1 (stereo unspecified),-5,2,2,3,2,/
COc1ccc(CC(N)c2csc(NC(=O)Nc3ccc(OC)cc3)n2)cc1 (stereo unspecified),-4,9,5,-11,/,/
CCC(=O)Nc1ncc2c(n1)CC(c1ccco1)CC2=O (stereo unspecified),41*,5,2,9,21,8
CN(c1ncc(C(F)(F)F)cc1Cl)N1C(=O)C2ONC3(C(=O)CC(C)(C)CC3=O)C2C1=O (stereo unspecified),72*,7,-12,0,-2,-7
O=C(CCN1CCC(c2ccccc2)C1)c1ccccc1 (stereo unspecified),/,/,/,/,0,/
Cc1sc(NC(=S)NC(=O)c2ccco2)c(C#N)c1C,49*,-2,-6,-7,-4,3
COc1ccc(-n2ccnc2SCC(=O)NCc2ccco2)c(OC)c1,-8,-2,-1,3,1,/
CCN(CC)CCSc1nc(O)c(-c2ccccc2)c(=O)n1-c1ccccc1,25*,3,-4,-4,1,16
Cc1ccc(CNC(=O)c2cn(C3CCCCC3)c(=O)c3c2c2ccccc2n3C)o1,-1,1,-6,4,-20,/
COc1cc(Cl)ccc1NC(=S)N(CCCN1CCOCC1)Cc1cn(C)c2ccccc12,34*,0,10,-9,-5,37*
Cc1cc(O)cc(=O)n1-c1cccc(F)c1,-3,-2,7,-1,/,/
SMILES,PRMT1 FP inh,SIAE inh,ABHD4 inh,TCR-CD3 inh,HTRA1 inh,PRMT1 confirm
CC(=O)NC1C(=O)N=C(SCC(=O)Nc2c(C)cccc2C)NC1=O (stereo unspecified),42*,-1,10,-3,6,15
COc1ccc(C(=O)Cc2nnc(C)s2)cc1,6,6,4,5,1,/
O=C(Nc1ccc2cn[nH]c2c1)c1c(Cl)cccc1Cl,7,-1,-2,2,-8,/
Oc1ccccc1C(=S)N1CCN(C(=S)c2ccccc2O)CC1,42*,1,-5,-12,1,19
Cc1nc(SCc2ccc(O)c([N+](=O)[O-])c2)c([N+](=O)[O-])[nH]1,35*,4,25,1,0,-3
CCN1/C(=C\C(=S)Nc2ccccc2)Sc2ccccc21,71*,14,10,1,11,16
COc1ccc(S(=O)(=O)c2c(N)n(Cc3ccco3)c3nc4ccccc4nc23)cc1,28*,-8,-13,-7,6,18
NC(=O)c1csc(-c2ccncc2)n1,1,-2,-3,-7,3,/
CN(C)CCN(C)Cc1c2ccccc2c(CN(C)CCN(C)C)c2ccccc12,31*,1,0,-1,-3,8
COc1cc(/C=C2\S/C(=N/S(=O)(=O)c3ccc(C)cc3)NC2=O)c([N+](=O)[O-])cc1OC,27*,-21,10,9,4,2
COc1ccc(N2C(=O)CC(Sc3ccccc3C(=O)O)C2=O)c([N+](=O)[O-])c1 (stereo unspecified),100*,1,8,-3,3,55*
O=C(COC(=O)CNC(=O)c1ccco1)Nc1ncc(Cl)cc1Cl,35*,-6,3,8,7,16
Cc1cccc[n+]1CC(=O)Nc1ccc([N+](=O)[O-])cc1,-3,-2,-2,8,-1,/
CC(=O)NC(C)c1cc(F)c2cccnc2c1O (stereo unspecified),1,-1,-2,1,3,/
CN1CCC(N2CCN(C3CN(Cc4ccc(F)cc4)S(=O)(=O)C3)CC2)CC1 (stereo unspecified),-4,-4,-6,-2,/,/
Nc1ccc2nc(-c3ccccc3)cnc2c1,31*,-2,13,-4,19,33*
COc1cc(N=c2ssnc2Cl)cc(OC)c1,63*,4,16,-2,22,92*
COC(=O)C1=C(C)N(C)C(=NCc2ccccc2)NC1CCc1ccccc1 (stereo unspecified),-4,0,-1,8,/,/
O=C(C(=O)N1CCN(c2ccccc2)CC1)c1ccco1,-8,-2,4,11,/,/
COc1ccc(NC2=Nc3cccc4cccc2c34)cc1OC,1,6,6,-9,-7,/
O=C1CC(Sc2nnc(-c3ccccc3O)o2)C(=O)N1c1ccccc1 (stereo unspecified),66*,-3,9,-2,-2,65*
